Data on 27 compounds can be found in ChEMBL document CHEMBL1154326 (J Med Chem, 2009).

Each structure is given as a SMILES string. Calls of active or inactive are those of the source. The rule behind the calls is not given here.

Experiment [1] deals with T1, Histamine H2 receptor (Homo sapiens, UniProt P25021). The experiment is described as follows: Antagonist activity at human histamine H2 receptor expressed in Sf9 cells coexpressing GsalphaS protein by steady-state GTPase assay. The experiment is classed as functional. The essentials:
(§1)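 Antagonist-mode steady-state GTPase assay in Sf9 membranes: H1R coexpressed with RGS4; H2R as GsαS fusion; H3R coexpressed with Giα2/Gβ1γ2/RGS4; H4R as RGS19 fusion with Giα2/Gβ1γ2. […] MgCl2: H1R/H2R 1.0 mM, H3R/H4R 5.0 mM; H4R plus 100 mM NaCl. [γ-32P]GTP hydrolysis measured over 20 min at 25 °C. pKB from nonlinear sigmoidal fits; duplicate runs.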

The target in experiment [2] is T2, Histamine H3 receptor (Homo sapiens, UniProt Q9Y5N1). Nature of the experiment: Antagonist activity at human histamine H3 receptor expressed in Sf9 cells coexpressing Gialpha-2-Gbeta-1-gamma-2 and RGS4 proteins protein by steady-state GTPase assay. The experiment is classed as functional. The essentials:
as §1

Experiment [3] concerns the target T3, Histamine H4 receptor (Homo sapiens, UniProt Q9H3N8). The experiment is described as follows: Antagonist activity at human histamine H4 receptor expressed in Sf9 cells coexpressing RGS19 protein by steady-state GTPase assay. The experiment is classed as functional. The essentials: as §1
Experiment [4] concerns the target T1, Histamine H2 receptor. The experiment is described as follows: Agonist activity at human histamine H2 receptor expressed in Sf9 cells coexpressing GsalphaS protein at 1 mM by steady-state GTPase assay. The experiment is classed as functional.
Experiment [5] concerns the target Histamine H1 receptor (Homo sapiens, UniProt P35367). Nature of the experiment: Antagonist activity at human histamine H1 receptor expressed in Sf9 cells coexpressing RGS4 by steady-state GTPase assay. The experiment is classed as functional. The method in brief:
as §1

For experiment [6], the target named is T3, Histamine H4 receptor. Nature of the experiment: Agonist activity at human histamine H4 receptor expressed in Sf9 cells coexpressing RGS19 protein by steady-state GTPase assay. The experiment is classed as functional. The essentials:
(§2)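 Sf9 membranes (10-20 μg protein/tube), washed and resuspended in 10 mM Tris-HCl pH 7.4. H2R as hH2R-GsαS fusion; H3R coexpressed with Giα2, Gβ1γ2, RGS4; H4R as hH4R-RGS19 fusion with Giα2, Gβ1γ2. Buffer: 50 mM Tris/HCl pH 7.4, MgCl2 (H2R 1.0 mM; H3R/H4R 5.0 mM), 100 μM EDTA, 100 μM ATP, 100 nM GTP, 100 μM AppNHp, creatine phosphate/kinase, 0.2% BSA; H4R plus 100 mM NaCl.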

Experiment [7] has as its target T1, Histamine H2 receptor. The experiment is described as follows: Antagonist activity at human histamine H2 receptor expressed in Sf9 cells coexpressing GsalphaS protein by steady-state GTPase assay.
Experiment [8] addresses T1, Histamine H2 receptor. Nature of the experiment: Agonist activity at human histamine H2 receptor expressed in Sf9 cells coexpressing GsalphaS protein by steady-state GTPase assay. The experiment is classed as functional. The essentials: as §2
The target of experiment [9] is T2, Histamine H3 receptor. Nature of the experiment: Agonist activity at human histamine H3 receptor expressed in Sf9 cells coexpressing Gialpha-2-Gbeta-1-gamma-2 and RGS4 proteins protein by steady-state GTPase assay. The experiment is classed as functional. The essentials: as §2

T2 sequence (Q9Y5N1 whole entry): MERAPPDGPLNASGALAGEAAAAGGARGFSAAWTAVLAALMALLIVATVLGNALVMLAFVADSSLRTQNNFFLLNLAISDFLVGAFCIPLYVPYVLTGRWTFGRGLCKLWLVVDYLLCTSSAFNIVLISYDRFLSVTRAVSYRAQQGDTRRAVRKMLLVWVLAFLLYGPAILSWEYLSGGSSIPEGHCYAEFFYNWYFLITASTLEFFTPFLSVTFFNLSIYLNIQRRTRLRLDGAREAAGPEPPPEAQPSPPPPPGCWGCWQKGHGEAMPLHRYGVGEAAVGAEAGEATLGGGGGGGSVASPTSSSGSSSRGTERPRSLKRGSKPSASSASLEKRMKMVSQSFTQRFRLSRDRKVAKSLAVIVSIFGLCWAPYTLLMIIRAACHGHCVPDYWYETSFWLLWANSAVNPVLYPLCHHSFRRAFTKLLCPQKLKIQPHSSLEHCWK
T3 sequence (Q9H3N8 whole entry): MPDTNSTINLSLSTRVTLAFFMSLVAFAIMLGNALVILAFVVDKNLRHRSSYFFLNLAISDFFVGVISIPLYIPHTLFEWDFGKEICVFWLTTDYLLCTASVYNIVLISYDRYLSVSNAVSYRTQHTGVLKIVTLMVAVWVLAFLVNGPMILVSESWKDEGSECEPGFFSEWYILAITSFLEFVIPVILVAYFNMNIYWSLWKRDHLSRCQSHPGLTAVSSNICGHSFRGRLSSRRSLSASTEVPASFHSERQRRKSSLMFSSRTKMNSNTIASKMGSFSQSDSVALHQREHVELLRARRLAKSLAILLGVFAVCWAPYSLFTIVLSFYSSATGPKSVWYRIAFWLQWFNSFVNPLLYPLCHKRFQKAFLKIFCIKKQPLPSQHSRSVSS
T1 sequence (P25021 whole entry, the tested form may be a part): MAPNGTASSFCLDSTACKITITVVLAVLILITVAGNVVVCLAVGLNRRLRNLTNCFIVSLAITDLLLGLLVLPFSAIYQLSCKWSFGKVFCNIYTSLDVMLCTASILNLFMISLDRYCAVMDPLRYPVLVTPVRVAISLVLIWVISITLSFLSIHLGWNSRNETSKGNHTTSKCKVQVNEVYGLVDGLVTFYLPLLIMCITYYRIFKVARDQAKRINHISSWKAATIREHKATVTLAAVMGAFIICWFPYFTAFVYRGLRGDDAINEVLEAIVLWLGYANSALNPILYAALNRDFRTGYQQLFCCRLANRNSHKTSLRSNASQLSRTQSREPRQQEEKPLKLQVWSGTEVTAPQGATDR
Sequence of Histamine H1 receptor (P35367 whole entry): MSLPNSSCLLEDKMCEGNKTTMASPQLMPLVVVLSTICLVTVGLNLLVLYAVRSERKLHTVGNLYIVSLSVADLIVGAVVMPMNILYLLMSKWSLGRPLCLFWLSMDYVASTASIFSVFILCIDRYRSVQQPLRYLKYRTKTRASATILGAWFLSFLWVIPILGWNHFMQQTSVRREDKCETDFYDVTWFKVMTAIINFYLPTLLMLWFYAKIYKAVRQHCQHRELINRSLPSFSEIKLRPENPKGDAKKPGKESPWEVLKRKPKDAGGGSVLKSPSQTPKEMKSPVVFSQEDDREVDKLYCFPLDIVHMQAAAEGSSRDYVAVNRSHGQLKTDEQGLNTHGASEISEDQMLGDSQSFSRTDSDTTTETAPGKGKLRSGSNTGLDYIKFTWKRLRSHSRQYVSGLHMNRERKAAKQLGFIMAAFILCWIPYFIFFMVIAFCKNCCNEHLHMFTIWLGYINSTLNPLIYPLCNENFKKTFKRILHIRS

In general, pKb refers to −log10 of the Kb, conventionally taken in molar units. For `CC(C)CN/C(=N\C#N)NCCCCCc1c[nH]cn1`, the pKb in experiment [1] is less than 5; in experiment [2], 6.57; in experiment [3], 6.51.

Consider `N#C/N=C(\NCCCCc1ccccc1)NCCCCc1c[nH]cn1`, for which the figures for the negative-log Kb (pKb) in experiment [1], in [2] and in [3] were 5.03, 5.54 and 6.34, respectively.

As to `N#C/N=C(/NCCCCc1c[nH]cn1)NCCC(c1ccccc1)c1ccccc1`, the pKb in experiment [1] was 5; in experiment [3] it was 5.6.

Turning to `N#C/N=C(/NCCCc1c[nH]cn1)NCCc1c[nH]c2ccccc12`, in experiment [4], the result was inactive. For the same compound, the pKb in experiment [1] was less than 5; in [3], 5.37.

For `NC(=O)/N=C(/NCCCc1ccccc1)NCCCc1c[nH]cn1`, the pKb in [5] was less than 5; in experiment [2] it was 6.23; in [3], 6.77.

One may read the EC50 as the concentration that produces a half-maximal response. The low end stands for higher potency in that assay, the high end for lower potency in that assay. The compound `N#C/N=C(/NCCCCc1ccccc1)NCCc1c[nH]cn1` had an EC50 in experiment [6] greater than 10000 nM. The negative-log Kb (pKb) in [1] and in experiment [7] was less than 5 each time.

For the compound `Cc1[nH]cnc1CSCCN/C(=N/C#N)NCCC(c1ccccc1)c1ccccc1`, in [6], the EC50 is greater than 10000 nM. Also, the pKb in experiment [7] was found to be 5.8.

`N#CNC(=NCCc1cnc[nH]1)NCCCC1CCCCC1` showed a concentration for a half-maximal effect (EC50) in experiment [8] of 3890 nM.

On to `NC(=O)/N=C(/NCCCCc1ccccc1)NCCCc1c[nH]cn1`, for which the negative-log Kb (pKb) in [2] came to 6.51; in experiment [3], 6.33.

Consider `CC(CCN/C(=N\C#N)NCCCCc1c[nH]cn1)c1ccccc1` (configuration not stated), for which the figures for the pKb in experiment [5], in experiment [1] and in experiment [2] were less than 5, less than 5 and 6.19, respectively.

On to `Cc1[nH]cnc1CSCCN/C(=N\C#N)NCCCc1ccccc1`, for which the results for the pKb in [1] and in experiment [3] were 5.74 and less than 5, respectively.

With `N#C/N=C(/NCCCCCc1c[nH]cn1)NCCCc1ccccc1`, the negative logarithm of the Kb (pKb) in [1] was determined as 5.28; in [2], 6.55; in experiment [3] it was 6.96.

Consider `N#C/N=C(\NCCCCCc1c[nH]cn1)NCCSc1ccccc1`, for which the values for the negative logarithm of the Kb (pKb) in experiment [1], in experiment [2] and in experiment [3] were 5.21, 6.74 and 6.85, respectively.

With `N#CNC(N)=NCCCCc1cnc[nH]1`, the EC50 is 251 nM in experiment [9] and 170 nM in experiment [6].

Consider `N#C/N=C(\NCCc1c[nH]cn1)NCCc1c[nH]c2ccccc12`, for which the pKb in experiment [3] and in experiment [7] was less than 5 in each case.

Turning to `N#C/N=C(/NCCCCc1c[nH]cn1)NCCc1ccccc1`, the EC50 in [6] was 1100 nM. Further, the pKb in experiment [1] stood at 5; in experiment [2] it was 5.82.

Turning to `NC(=O)N=C(NCCCCc1c[nH]cn1)NCCCc1ccccc1`, the EC50 in experiment [8] is 437 nM.

In experiment [8], `N=C(NCCCc1c[nH]cn1)NS(=O)(=O)CCc1ccccc1` gave an EC50 of 12000 nM. The pKb in experiment [2] was 6.57; in experiment [3] it was 5.85.

For the compound `N#C/N=C(/NCCCCc1c[nH]cn1)NCCCc1ccccc1`, the pKb in experiment [5] was less than 5; in experiment [1], 5.25; in experiment [2] it was 5.64.

With `N#C/N=C(/NCCCC1CCCCC1)NCCc1c[nH]cn1`, in experiment [3], the negative-log Kb (pKb) stood at 5.57.

Turning to `N#C/N=C(/NCCc1c[nH]cn1)NCCC(c1ccccc1)c1ccccc1`, the pKb in experiment [1] and in experiment [3] was less than 5 throughout.

Take `N#C/N=C(\NCCc1ccccc1)NCCc1c[nH]cn1`: in [4], the outcome was inactive. The same compound displayed a negative-log Kb (pKb) in experiment [3] of 5.18.

In experiment [8], `Cc1ccc(S(=O)(=O)NC(=N)NCCCc2c[nH]cn2)cc1` showed an EC50 of 12000 nM. In addition, the values for the negative logarithm of the Kb (pKb) in experiment [5], in experiment [2] and in [3] were less than 5, 6.11 and 5.85, respectively.

Turning to `CN/C(=N\C#N)NCCCCCc1c[nH]cn1`, the negative logarithm of the Kb (pKb) in experiment [1] amounted to 5.66; in experiment [2], 6.38; in experiment [3], 6.54.

Turning to `N#C/N=C(/NCCCCc1c[nH]cn1)NCCCc1ccccn1`, the EC50 in experiment [6] is 575 nM. Further, the pKb in experiment [1] is 5.48; in experiment [2], 5.89.

`N#CNC(=NCCCCc1cnc[nH]1)NCCCc1ccncc1` showed a concentration for a half-maximal effect (EC50) in experiment [6] of 2570 nM.

In experiment [6], `CC(C)N/C(=N\C#N)NCCCCc1c[nH]cn1` showed an EC50 of 331 nM. Moreover, the pKb in [5] was less than 5; in [1], less than 5; in experiment [2], 5.49.
